Screening results deposited in PubChem BioAssay by several laboratories.
ANO1 block: mouse TMEM16A channel inhibition, primary screen. HEK293 TMEM16A/YFP iodide influx fluorescence, ionomycin. normalized B-score (activity score, 25-100; higher = stronger inhibition) at 10 µM. actives 1.2% (n = 310,000). AID 588511;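 active means ratio plate-corrected score three or more library SD toward inhibition, starting fluorescence score within five deviations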;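 further: score derived from kinetic fluorescence span divided by baseline fluorescence per well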
Target sequence (Q8BHY3 whole entry, looked up): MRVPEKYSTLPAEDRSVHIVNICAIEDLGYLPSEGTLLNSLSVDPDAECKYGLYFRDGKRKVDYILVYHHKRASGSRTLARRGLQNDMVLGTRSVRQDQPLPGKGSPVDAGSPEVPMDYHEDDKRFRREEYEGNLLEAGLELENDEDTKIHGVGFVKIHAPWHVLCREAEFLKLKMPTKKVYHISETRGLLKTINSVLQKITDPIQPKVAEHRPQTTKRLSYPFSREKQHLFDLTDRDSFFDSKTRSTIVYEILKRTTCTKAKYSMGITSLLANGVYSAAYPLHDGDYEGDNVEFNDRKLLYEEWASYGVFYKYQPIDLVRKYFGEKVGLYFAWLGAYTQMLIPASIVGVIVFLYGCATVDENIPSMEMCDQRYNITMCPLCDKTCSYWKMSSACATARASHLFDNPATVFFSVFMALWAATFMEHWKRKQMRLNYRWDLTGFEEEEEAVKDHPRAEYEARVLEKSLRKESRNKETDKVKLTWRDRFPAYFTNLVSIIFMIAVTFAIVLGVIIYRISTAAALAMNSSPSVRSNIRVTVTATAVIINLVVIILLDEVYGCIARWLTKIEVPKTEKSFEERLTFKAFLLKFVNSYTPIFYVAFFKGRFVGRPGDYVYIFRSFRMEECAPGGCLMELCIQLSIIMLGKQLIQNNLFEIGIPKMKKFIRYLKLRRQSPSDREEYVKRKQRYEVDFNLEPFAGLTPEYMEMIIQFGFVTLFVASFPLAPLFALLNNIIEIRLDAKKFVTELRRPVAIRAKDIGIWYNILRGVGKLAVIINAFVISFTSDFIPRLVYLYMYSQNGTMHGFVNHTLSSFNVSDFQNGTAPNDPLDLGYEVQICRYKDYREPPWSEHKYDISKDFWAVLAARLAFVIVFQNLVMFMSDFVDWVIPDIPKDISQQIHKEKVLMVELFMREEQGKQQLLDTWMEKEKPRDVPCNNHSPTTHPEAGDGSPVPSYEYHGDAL
TAAR1 ag: agonists of human TAAR1; Q96RJ0; CHO RD-HGA16 TAAR1, Fluo-8 calcium fluorescence; vehicle wells 0%, saturating PEA agonist 100%; activation, % at 3 µM; actives 0.99% (n = 360,000);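 active means activation above the mean activation of all test compounds in the run plus 3 SD, cut at about 38% in these data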
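Test system: RD-HGA16 (CHO) cells co-expressing Gα16 and hTAAR1; dosing: one-point dosing at 3 µM (nominal); timing: 17-24 h seeding, 75 min 37 °C dye, 30 min RT; signal: kinetic Fluo-8 calcium fluorescence; read-out basis: % activation relative to PEA EC100 response; controls: DMSO and PEA EC100; replicates: n 1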
ANO1 activ: activators or potentiators of mouse TMEM16A chloride channel. Q8BHY3. HEK293 TMEM16A/YFP-H148Q/I152L, iodide quench fluorescence; active compounds read low. B-score at 10 µM. actives 0.3% (n = 340,000). AID 623877;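 active means fluorescence-ratio B-score plate-corrected deviation score at least 3 library SD below zero, with starting fluorescence score within 5 deviations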;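 further: channel opened by trigger with iodide after compound preincubation; score built on the fluorescence ratio of max minus min over baseline; more negative score means more quench and so TMEM16A activation or potentiation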
TAAR1 antag: human TAAR1 antagonism | Q96RJ0 | CHO RD-HGA16 TAAR1, Fluo-8 calcium fluorescence, antagonist | inhibition, % at 3 µM | actives 1.5% (n = 360,000) | AID 624466;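 active means inhibition above a per-plate cutoff, the mean inhibition of test compounds on that plate plus 3 SD, cut at about 49% in these data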;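 further: 0% = DMSO plus EC80 beta-PEA response and 100% = DMSO alone without agonist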
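Material: RD-HGA16 CHO cells with stable hTAAR1 and Gα16; Dosing: single nominal final test compound concentration of 3 µM; Schedule: seeding 17-24 h prior, 75-min 37 °C, 30-min RT dye loading; Detection: kinetic Fluo-8 calcium fluorescence measurement; Measure: % inhibition from peak post-agonist over basal fluorescence ratio; Benchmarks: vehicle and agonist controls.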
CRFR2-BP antag: blocks CRF-induced signaling of the CRF-BP/CRF-R2 complex | actives 0.59% (n = 350,000) | HEK293 CRF-R2/CRF-BP, CRF-induced calcium fluorescence | inhibition, % at 11.8 µM;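 active means inhibition of the ligand-induced calcium signal above about 50% at the single tested concentration, limit read from the data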
CRFR2-BP ag: CRF-BP/CRF-R2 complex agonism; activation, % at 13.2 µM; HEK293 CRF-R2/CRF-BP, calcium dye fluorescence (FLIPR); percent of saturating CRF peptide response; actives 0.46% (n = 350,000);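 active means activation of at least 50%, plus an integration ratio under a set limit after plate pattern correction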;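 further: plate controls were neutral control wells without compound for no effect and CRF at EC100 for full effect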
nonsel antag count: counter-screen for TAAR1 antagonists: nonselective antagonists; counterscreen cell line, calcium fluorescence, antagonist mode; AID 651780; actives 77% (n = 2,400); shares compounds with TAAR1 antag; inhibition, % at 3 µM; in the data active means inhibition above about 22%;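 further: CHO-Ga16 host cells stimulated with ATP at an EC80 level; 0% = agonist EC80 plus vehicle and 100% = vehicle without agonist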
TAAR1 antag conf: confirmation of human TAAR1 antagonists. shares compounds with TAAR1 antag. TAAR1-expressing cells, fluorescence antagonist read-out. inhibition, % at 3 µM. actives 40% (n = 2,400). AID 651785; in the data active means inhibition above about 49%;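 further: CHO-Ga16 host cells challenged with agonist PEA near its EC80; 0% = agonist at EC80 plus vehicle and 100% = vehicle with no agonist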
Ga16 ag counter: nonselective Ga16 agonist in TAAR1 antagonist counter-screen | actives 18% (n = 2,400) | Ga16-expressing cells, calcium fluorescence, agonist counterscreen | AID 651953 | shares compounds with TAAR1 antag | activation, % at 3 µM; in the data active means activation above about 12%;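 further: 0% = vehicle wells and 100% = saturating stimulus response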
TAAR1 ag count: TAAR1 agonism, antagonist counter-screen | shares compounds with TAAR1 antag | hTAAR1 cell line, fluorescence activation, agonist mode | activation, % at 3 µM | actives 2% (n = 2,400) | AID 651955; in the data active means activation above about 37%;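 further: CHO cells stably expressing TAAR1 with calcium dye readout; 0% = DMSO vehicle and 100% = full agonist response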
Active calls of the source: *; i = inactive; . = no result given. Shown are actives, neighbours in structure and some others; about 3.9% of the full set was active somewhere.

SMILES | ANO1 block | TAAR1 ag | ANO1 activ | TAAR1 antag | CRFR2-BP antag | CRFR2-BP ag | nonsel antag count | TAAR1 antag conf | Ga16 ag counter | TAAR1 ag count
CCC(C(=O)Nc1ccc2[nH]ncc2c1)c1ccccc1 (stereo unspecified) | i | 0 | i | -5 | -14 | 0 | . | . | . | .
COc1ccnc(Oc2ccc(F)cc2)c1C(=O)N/C=N/OCc1ccc(F)cc1Cl | i | 31 | i | 76* | 0 | -1 | 41* | 61* | 14* | 16
COc1cc(/C=C2/SC(=S)NC2=O)ccc1OS(=O)(=O)c1ccc(C)cc1 | i | . | i | . | 31 | 29 | . | . | . | .
CCOC(=O)C1(Cc2cccc(OC)c2)CCN(Cc2ccc(C)s2)CC1 | i | 18 | i | -1 | -25 | -1 | . | . | . | .
O=C(COc1ccc([N+](=O)[O-])cc1)Nc1nnc(-c2cccnc2)s1 | i | 6 | i | -14 | 4 | -2 | . | . | . | .
O=C(COC(=O)Cc1cccc(C(F)(F)F)c1)NC(=O)NC1CCCC1 | . | 3 | i | -6 | -5 | 0 | . | . | . | .
COc1ccc(CC(=O)Nc2cccc(-c3nnc(-c4ccccc4)o3)c2)cc1OC | . | 29 | i | 71* | -27 | 3 | 57* | 73* | 18* | 17
Cc1cccc(C(=O)Nc2ccc(C(=O)/C=C/c3cccnc3)cc2)c1 | i | 18 | i | 60* | -9 | 0 | 33* | 54* | 13* | 9
CN(Cc1ccccc1)C(=O)c1ccc(Nc2nc(C(N)COCc3ccccc3)cs2)nc1 (stereo unspecified) | . | 23 | . | 15 | . | . | . | . | . | .
COc1ccc(-c2[nH][nH]c(=O)c2NC(=O)c2ccc(C)cc2)cc1 | . | 1 | . | 1 | . | . | . | . | . | .
COc1ccc(-c2ccc(/C=N/N3C(=O)C4C5C=CC(C6CC56)C4C3=O)o2)c([N+](=O)[O-])c1 (stereo unspecified) | i | 17 | i | 56* | -8 | 2 | 31* | 52* | 10 | 10
COc1ccc(S(=O)(=O)Cc2ccc(C(=O)N3CCN(c4ccc(Cl)cc4)CC3)o2)cc1 | i | 5 | i | 72* | 21 | 0 | 33* | 36 | 9 | 7
C[C@H](NC(=O)c1nc[nH]c1C(=O)NCC(=O)OCc1ccccc1)C(=O)OCc1ccccc1 | i | 12 | i | 71* | 8 | 0 | 36* | 62* | 6 | 6
CCCOc1ccc(/C=N/NC(=O)CN2CCCCC2)cc1 | i | 0 | i | -3 | -2 | 0 | . | . | . | .
O=C(COc1ccc(Br)cc1)NCC1COc2ccccc2O1 (stereo unspecified) | . | 11 | i | -17 | 16 | -1 | . | . | . | .
COc1cc(OC)cc(C(=O)Nc2ccc(-c3nc4ccccc4o3)cc2)c1 | i | 14 | i | 64* | -1 | 4 | 26* | 31 | 2 | -1
C[C@]12c3[nH]c4cc(-c5ccco5)ccc4c3CCN1C(=O)[C@@H](CC(=O)NCc1cccc(C(F)(F)F)c1)C[C@@H]2C(=O)N1CCCCC1 | . | 1 | . | -7 | 6 | 0 | . | . | . | .
Oc1ccc(/C=N/Nc2nc(-c3cccnc3)nc3ccccc23)c(O)c1 | i | 15 | i | 81* | -9 | 1 | 23* | 44 | 8 | 10
O=c1c2c3c(sc2n(CCN2CCOCC2)c(=O)n1C1CCCCC1)CCCCC3 | . | 7 | . | -25 | . | . | . | . | . | .
CNC(=O)c1ccsc1NC(=O)c1sc2ccccc2c1Cl | i | 10 | i | 71* | 12 | -1 | 35* | 50* | 9 | 4
O=C(c1ccc(Cl)s1)N1CCN(S(=O)(=O)c2ccc(Cl)cc2)CC1 | . | 0 | i | 8 | 8 | -1 | . | . | . | .
c1ccc(-c2cc(-c3nc4ccccc4[nH]3)c3ccccc3n2)cc1 | i | 16 | i | 83* | -47 | 1 | 40* | 66* | 12* | 8
O=[N+]([O-])c1cccc2c(S(=O)(=O)N3CCOCC3)cccc12 | i | -1 | i | -9 | -4 | -3 | . | . | . | .
NS(=O)(=O)c1cccc(NC(=O)c2cccs2)c1 | i | -1 | i | -4 | 7 | -8 | . | . | . | .
O=C(Nc1cccc(NC(=O)c2sc3ccccc3c2Cl)c1)c1ccco1 | i | 8 | i | 55* | -10 | -3 | 19 | 21 | 2 | -3
SMILES | ANO1 block | TAAR1 ag | ANO1 activ | TAAR1 antag | CRFR2-BP antag | CRFR2-BP ag | nonsel antag count | TAAR1 antag conf | Ga16 ag counter | TAAR1 ag count
COc1ccccc1CNC(=O)Cc1csc(NC(=O)Nc2ccccc2OC)n1 | i | 14 | i | 61* | -7 | 2 | 31* | 54* | 9 | 5
CC(C)OCC(O)CN1CCC(Cc2ccccc2)CC1 (stereo unspecified) | i | 2 | i | -14 | -3 | 0 | . | . | . | .
COc1ccc2[nH]c(=O)c(CN(CC3CCCO3)C(=O)Nc3ccc(F)cc3)cc2c1 (stereo unspecified) | . | 24 | i | 81* | -10 | -1 | 52* | 66* | 16* | 12
COc1ccccc1CCn1cnc(-c2cccc(F)c2)c1CC(C)C | . | 19 | . | 51* | . | . | 35* | 67* | 16* | 55*
Cc1ccccc1NC(=O)C(C)OC(=O)CCC(=O)c1ccccc1 (stereo unspecified) | . | 0 | . | -4 | 11 | -1 | . | . | . | .
COc1cccc(CN2CC(C(=O)NCc3cnn(C)c3)CCC2=O)c1 (stereo unspecified) | i | 2 | i | -3 | 7 | 0 | . | . | . | .
Cc1ccc(C(=O)Nc2cccc(N3C(=O)C4CCC(C)CC4C3=O)c2)cc1 (stereo unspecified) | i | 12 | i | 71* | 4 | -1 | 31* | 50* | 8 | 5
O=C1c2ccccc2C(=O)N1CCc1nc(-c2ccc(Cl)cc2)no1 | i | 19 | i | 63* | 4 | 1 | 29* | 37 | 6 | 2
Cc1ccc(C)c(Cn2cnc3c(nnn3-c3ccc(F)cc3)c2=O)c1 | i | 30 | i | 72* | -45 | 0 | 12 | 37 | 2 | 10
